In ChEMBL document CHEMBL4261516, “Design, synthesis and pharmacological evaluation of new 2-oxo-quinoline derivatives containing α-aminophosphonates as potential antitumor agents” (Medchemcomm, 2017) one finds IC50 data, which are given here for 36 compounds.

Molecules are shown by their SMILES.

The test system of test [1] is L02. Nature of the test: Cytotoxicity against human HL-7702 cells after 48 hrs by MTT assay. Format: cell-based. The conditions noted are these: L02, 48 h. The gist of the method: (§1)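 HepG2, SK-OV-3, NCI-H460 and HL 7702 lines grown as monolayers in DMEM with 10% FBS plus penicillin/streptomycin at 37 °C, 5% CO2. Exponentially growing cells were seeded and exposed to the indicated concentrations for 48 h. MTT was then added for 4 h at 37 °C, formazan was dissolved in DMSO, and OD was read at 490 nm. Each concentration was run in triplicate wells, with three independent runs per line.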
In general terms: Tetrazolium dyes change colour on reduction, which living cells bring about.

Test [2] concerns SK-OV-3. Nature of the test: Cytotoxicity against human SKOV3 cells after 48 hrs by MTT assay. It counts as functional, cell-based. The note with it: SK-OV-3, 48 h. The gist of the method:
as §1

For test [3], the system named is HepG2. Nature of the test: Cytotoxicity against human HepG2 cells after 48 hrs by MTT assay. It counts as functional, cell-based. The note with it: HepG2, 48 h. The gist of the method: as §1
The subject of test [4] is NCI-H460. Put plainly: Cytotoxicity against human NCI-H460 cells after 48 hrs by MTT assay. The conditions noted are these: NCI-H460, 48 h. It counts as functional, cell-based. The gist of the method:
as §1

What is called IC50 is the concentration that gives 50% inhibition. Higher therefore signals lower potency.

`CCOP(=O)(OCC)C(Nc1ccc(C)cc1)c1cc2ccccc2[nH]c1=O` (configuration not stated): the IC50 in test [1] was greater than 100 µM; in test [2] it was 66.8 µM; in test [3], 67.3 µM; in test [4], greater than 100 µM.
For the compound `O=Cc1cc2cc3c(cc2[nH]c1=O)OCO3`, the IC50 was greater than 100 µM in test [1], greater than 200 µM in test [2], greater than 200 µM in test [3] and greater than 200 µM in test [4].
Regarding `CCOP(=O)(Cc1ccc(/N=C/c2cc3cc(OC)ccc3[nH]c2=O)cc1)OCC`, the half-inhibitory concentration (IC50) in test [1] is greater than 100 µM; in test [2], 53 µM; in test [3], 17.3 µM; in test [4], greater than 100 µM.
Consider `CCOP(=O)(Cc1ccc(/N=C/c2cc3ccccc3[nH]c2=O)cc1)OCC`, for which the IC50 was greater than 100 µM in test [1], 36 µM in test [2], 17.9 µM in test [3] and 57.9 µM in test [4].
For `O=Cc1cc2ccccc2[nH]c1=O` the same measures were greater than 100 µM, greater than 200 µM, greater than 200 µM and greater than 200 µM.
As for `CCOP(=O)(OCC)C(Nc1ccc(C)cc1)c1cc2cc(OC)ccc2[nH]c1=O` (configuration not stated), the IC50 was greater than 100 µM in test [1], 60 µM in test [2], 57.6 µM in test [3] and greater than 100 µM in test [4].
With `CCOP(=O)(OCC)C(Nc1ccc([N+](=O)[O-])cc1)c1cc2cc(OC)ccc2[nH]c1=O` (configuration not stated), the IC50 in test [1] is greater than 100 µM; in test [2] it was 25.1 µM; in test [3], 20.8 µM; in test [4], 44.6 µM.
As to `CCOP(=O)(OCC)C(Nc1ccc([N+](=O)[O-])cc1)c1cc2ccccc2[nH]c1=O` (configuration not stated), the IC50 in test [1] is greater than 100 µM; in test [2], 30 µM; in test [3], 75.2 µM; in test [4], greater than 100 µM.
For `CCOP(=O)(OCC)C(Nc1ccccc1)c1cc2cc(C)ccc2[nH]c1=O` (configuration not stated), the IC50 in test [1] is greater than 100 µM; in test [2], 69.4 µM; in test [3], 39.6 µM; in test [4], greater than 100 µM.
For the compound `CCCCNC(c1cc2cc(C)ccc2[nH]c1=O)P(=O)(OCC)OCC` (configuration not stated), the IC50 in test [1] is greater than 100 µM; in test [2] it was 130 µM; in test [3] it was 39.2 µM; in test [4], greater than 100 µM.
For `CCCCNC(c1cc2cc3c(cc2[nH]c1=O)OCO3)P(=O)(OCC)OCC` (configuration not stated), the IC50 in test [1] was greater than 100 µM; in test [2], 37.2 µM; in test [3], 46.3 µM; in test [4], 47.9 µM.
The corresponding values for `COc1ccc2[nH]c(=O)c(C=O)cc2c1` are greater than 100 µM, greater than 200 µM, greater than 200 µM and greater than 200 µM.
For `CCOP(=O)(OCC)C(Nc1ccc(C)cc1)c1cc2cc(C)ccc2[nH]c1=O` (configuration not stated) the same measures were greater than 100 µM, 37.2 µM, 37.6 µM and greater than 100 µM.
On to `CCOP(=O)(OCC)C(Nc1cccc(C)c1)c1cc2ccccc2[nH]c1=O` (configuration not stated), for which the IC50 in test [1] was greater than 100 µM; in test [2], 56 µM; in test [3], 65.5 µM; in test [4] it was greater than 100 µM.
`CCOP(=O)(OCC)C(Nc1ccc(C(F)(F)F)cc1)c1cc2ccccc2[nH]c1=O` (configuration not stated): the IC50 in test [1] was greater than 100 µM; in test [2], 25.8 µM; in test [3], 39.1 µM; in test [4] it was greater than 100 µM.
As to `CCOP(=O)(OCC)C(Nc1ccc(C(F)(F)F)cc1)c1cc2cc(C)ccc2[nH]c1=O` (configuration not stated), the IC50 in test [1] is greater than 100 µM; in test [2] it was 191 µM; in test [3], 68.1 µM; in test [4] it was greater than 100 µM.
`CCOP(=O)(OCC)C(Nc1ccc(F)cc1)c1cc2ccccc2[nH]c1=O` (configuration not stated): the IC50 in test [1] is greater than 100 µM; in test [2] it was 41 µM; in test [3] it was 37.2 µM; in test [4], greater than 100 µM.
For `CCCCNC(c1cc2cc(OC)ccc2[nH]c1=O)P(=O)(OCC)OCC` (configuration not stated), the IC50 was greater than 100 µM in test [1], 58.2 µM in test [2], 43.2 µM in test [3] and greater than 100 µM in test [4].
For the compound `CCOP(=O)(OCC)C(Nc1ccc(F)cc1)c1cc2cc(OC)ccc2[nH]c1=O` (configuration not stated), the IC50 in test [1] was greater than 100 µM; in test [2], 270 µM; in test [3], 58.9 µM; in test [4], greater than 100 µM.
Regarding `CCOP(=O)(OCC)C(Nc1cccc(C)c1)c1cc2cc(OC)ccc2[nH]c1=O` (configuration not stated), the IC50 in test [1] was greater than 100 µM; in test [2], 73 µM; in test [3], 45.5 µM; in test [4] it was greater than 100 µM.
For the compound `CCOP(=O)(OCC)C(Nc1ccc(C(F)(F)F)cc1)c1cc2cc(OC)ccc2[nH]c1=O` (configuration not stated), the IC50 is greater than 100 µM in test [1], 102 µM in test [2], 40.1 µM in test [3] and greater than 100 µM in test [4].
`O=c1[nH]cc(F)c(=O)[nH]1` [FLUOROURACIL]: the IC50 in test [1] came to 58.7 µM; in test [2], 26.3 µM.
With `CCCCNC(c1cc2ccccc2[nH]c1=O)P(=O)(OCC)OCC` (configuration not stated), the IC50 is greater than 100 µM in test [1], 38.3 µM in test [2], 61.4 µM in test [3] and greater than 100 µM in test [4].
For the compound `CCOP(=O)(OCC)C(Nc1ccc(C)cc1)c1cc2cc3c(cc2[nH]c1=O)OCO3` (configuration not stated), the IC50 was greater than 100 µM in test [1], 48.9 µM in test [2], 43.1 µM in test [3] and greater than 100 µM in test [4].
For `CCOP(=O)(OCC)C(Nc1ccc([N+](=O)[O-])cc1)c1cc2cc3c(cc2[nH]c1=O)OCO3` (configuration not stated), the IC50 in test [1] is greater than 100 µM; in test [2], 28.2 µM; in test [3], 44 µM; in test [4], greater than 100 µM.
`CCOP(=O)(OCC)C(Nc1ccc(F)cc1)c1cc2cc3c(cc2[nH]c1=O)OCO3` (configuration not stated): the IC50 was greater than 100 µM in test [1], 26.2 µM in test [2], 38 µM in test [3] and 59.6 µM in test [4].
For `CCOP(=O)(OCC)C(Nc1ccc([N+](=O)[O-])cc1)c1cc2cc(C)ccc2[nH]c1=O` (configuration not stated) the same measures were greater than 100 µM, greater than 200 µM, 35.6 µM and greater than 100 µM.
With `CCOP(=O)(OCC)C(Nc1ccccc1)c1cc2cc(OC)ccc2[nH]c1=O` (configuration not stated), the IC50 in test [1] is greater than 100 µM; in test [2], 54.7 µM; in test [3] it was 60.8 µM; in test [4], greater than 100 µM.
As to `CCOP(=O)(OCC)C(Nc1cccc(C)c1)c1cc2cc(C)ccc2[nH]c1=O` (configuration not stated), the IC50 in test [1] was greater than 100 µM; in test [2] it was 342 µM; in test [3] it was 46 µM; in test [4], greater than 100 µM.
With `CCOP(=O)(OCC)C(Nc1ccccc1)c1cc2cc3c(cc2[nH]c1=O)OCO3` (configuration not stated), the IC50 in test [1] was greater than 100 µM; in test [2], 65 µM; in test [3] it was 45.2 µM; in test [4], greater than 100 µM.
With `CCOP(=O)(OCC)C(Nc1ccccc1)c1cc2ccccc2[nH]c1=O` (configuration not stated), the IC50 in test [1] is greater than 100 µM; in test [2], 54.1 µM; in test [3] it was 46.3 µM; in test [4], greater than 100 µM.
For the compound `CCOP(=O)(OCC)C(Nc1ccc(F)cc1)c1cc2cc(C)ccc2[nH]c1=O` (configuration not stated), the IC50 in test [1] was greater than 100 µM; in test [2], 30.3 µM; in test [3], 46.2 µM; in test [4], greater than 100 µM.
With `CCOP(=O)(Cc1ccc(/N=C/c2cc3cc4c(cc3[nH]c2=O)OCO4)cc1)OCC`, the IC50 is greater than 100 µM in test [1], 47.9 µM in test [2], 28.9 µM in test [3] and greater than 100 µM in test [4].
`CCOP(=O)(OCC)C(Nc1cccc(C)c1)c1cc2cc3c(cc2[nH]c1=O)OCO3` (configuration not stated): the IC50 in test [1], in test [2], in test [3] and in test [4] was greater than 100 µM throughout.
As to `Cc1ccc2[nH]c(=O)c(C=O)cc2c1`, the IC50 in test [1] was greater than 100 µM; in test [2], greater than 200 µM; in test [3] it was greater than 200 µM; in test [4], greater than 200 µM.
On to `CCOP(=O)(OCC)C(Nc1ccc(C(F)(F)F)cc1)c1cc2cc3c(cc2[nH]c1=O)OCO3` (configuration not stated), for which the IC50 in test [1] was greater than 100 µM; in test [2], 22.4 µM; in test [3], 79 µM; in test [4], greater than 100 µM.
